Entries after “also recorded” stand apart in the source; their conditions may differ.
Assays:
FAAH [1] = biological target: T1, FAAH (Mus musculus, UniProt O08914); assay: AEA substrate assay in mouse brain proteomes; assay type: biochemical
T1 sequence (O08914 1-579): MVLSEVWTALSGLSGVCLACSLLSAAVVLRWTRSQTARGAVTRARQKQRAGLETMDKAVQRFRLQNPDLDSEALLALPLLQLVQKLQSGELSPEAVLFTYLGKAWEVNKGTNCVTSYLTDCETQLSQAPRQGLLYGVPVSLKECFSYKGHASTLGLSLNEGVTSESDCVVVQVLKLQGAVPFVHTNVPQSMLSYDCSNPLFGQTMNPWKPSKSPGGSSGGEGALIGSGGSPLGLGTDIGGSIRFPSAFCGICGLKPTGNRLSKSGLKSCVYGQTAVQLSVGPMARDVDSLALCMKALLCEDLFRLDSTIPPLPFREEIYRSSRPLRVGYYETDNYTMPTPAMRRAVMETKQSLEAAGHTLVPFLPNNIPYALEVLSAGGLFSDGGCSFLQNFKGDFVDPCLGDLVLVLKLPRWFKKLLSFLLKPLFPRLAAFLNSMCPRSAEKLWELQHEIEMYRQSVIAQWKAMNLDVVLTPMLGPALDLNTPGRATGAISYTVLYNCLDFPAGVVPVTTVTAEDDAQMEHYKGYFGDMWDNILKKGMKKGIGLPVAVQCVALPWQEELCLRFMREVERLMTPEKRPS
How it was run: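 Mouse brain proteome was treated with test compound. FAAH activity was read as hydrolysis of AEA substrate. Data are means ± SEM of three independent experiments.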

MAGL [2] = biological target: T2, MAGL (Mus musculus, UniProt O35678); assay: gel-based ABPP of peripheral tissues from inhibitor-treated mice; assay type: in vivo; details: 1 mg kg^−1 p.o., 4 h, liver, lung, spleen
T2 sequence (O35678 1-303): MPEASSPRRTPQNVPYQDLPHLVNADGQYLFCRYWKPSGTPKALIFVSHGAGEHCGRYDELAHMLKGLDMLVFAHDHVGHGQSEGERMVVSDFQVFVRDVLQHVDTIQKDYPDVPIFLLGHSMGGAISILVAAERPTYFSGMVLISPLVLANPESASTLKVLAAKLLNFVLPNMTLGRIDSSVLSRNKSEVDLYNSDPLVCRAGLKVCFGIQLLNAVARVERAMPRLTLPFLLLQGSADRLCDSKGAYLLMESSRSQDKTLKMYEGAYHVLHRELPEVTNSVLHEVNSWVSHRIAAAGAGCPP

FAAH [3] = biological target: T1, FAAH; assay: AEA hydrolytic activity of brain tissue from treated mice; assay type: in vivo; details: KML29-treated mice, 1–40 mg kg^−1 p.o.
How it was run: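 C57Bl/6 mice were dosed orally with the test compound (1–40 mg kg−1) or vehicle. The compound was dissolved in PEG by prolonged sonication and mild heating. Mice were killed after 4 h. Brain was analysed for 2-AG, AA, AEA, PEA and OEA, and brain proteomes for residual AEA and 2-AG hydrolysis (substrate assay). n = 3 mice/group, means ± SEM, compared with vehicle-treated mice.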

FAAH [4] = biological target: T3, FAAH (Rattus norvegicus, UniProt P97612); assay: competitive ABPP, rat brain membrane proteome; assay type: biochemical
T3 sequence (P97612 1-579): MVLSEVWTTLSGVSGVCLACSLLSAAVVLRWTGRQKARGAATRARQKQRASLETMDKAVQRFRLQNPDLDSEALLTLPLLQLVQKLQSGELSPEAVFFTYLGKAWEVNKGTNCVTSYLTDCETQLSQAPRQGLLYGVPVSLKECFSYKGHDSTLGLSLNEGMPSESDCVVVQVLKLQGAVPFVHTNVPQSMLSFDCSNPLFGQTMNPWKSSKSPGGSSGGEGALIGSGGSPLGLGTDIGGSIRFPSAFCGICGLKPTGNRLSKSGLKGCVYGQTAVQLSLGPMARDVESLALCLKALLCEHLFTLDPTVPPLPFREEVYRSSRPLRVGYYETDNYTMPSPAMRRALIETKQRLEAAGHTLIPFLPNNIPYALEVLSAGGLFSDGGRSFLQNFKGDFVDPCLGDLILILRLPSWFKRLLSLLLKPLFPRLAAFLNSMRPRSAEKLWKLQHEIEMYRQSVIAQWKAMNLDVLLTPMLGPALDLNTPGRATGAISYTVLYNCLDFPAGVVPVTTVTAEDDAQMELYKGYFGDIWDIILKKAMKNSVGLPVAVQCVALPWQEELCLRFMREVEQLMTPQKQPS
How it was run: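 Rat brain proteome pre-treated with test compound, then labelled with the serine hydrolase-directed fluorophosphonate-rhodamine (FP-Rh) activity-based probe. Proteins separated by SDS-PAGE and detected by in-gel fluorescence scanning. Inhibition scored as loss of FP-Rh labelling of the FAAH band. IC50 calculated from the gel-based ABPP data.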

FAAH [5] = biological target: T3, FAAH; assay: brain AEA hydrolytic activity from KML29-treated rats; assay type: in vivo; details: 1–40 mg kg^−1 i.p., 4 h
How it was run: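 Wistar rats received the test compound i.p. (1–40 mg kg−1 in saline:emulphor:ethanol 18:1:1) or vehicle and were killed after 4 h. Brain MAGL and FAAH activities were measured as hydrolysis of 2-AG and AEA, respectively. Means ± SEM, n = 3 rats/group, compared with vehicle-treated rats.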

MAGL [6] = biological target: T2, MAGL; assay: competitive ABPP of brain from inhibitor-treated mice; assay type: in vivo; details: for blockade of MAGL activity in brain: C57Bl/6 mice, 4 h
MAGL [7] = biological target: T2, MAGL; assay: 2-AG substrate assay in mouse brain proteomes; assay type: biochemical
ABHD6 = biological target: T4, ABHD6 (Rattus norvegicus, UniProt Q5XI64); assay: competitive ABPP, rat brain membrane proteome; assay type: biochemical; details: rat brain serine hydrolase activities, full ABPP gel
T4 sequence (Q5XI64 1-337): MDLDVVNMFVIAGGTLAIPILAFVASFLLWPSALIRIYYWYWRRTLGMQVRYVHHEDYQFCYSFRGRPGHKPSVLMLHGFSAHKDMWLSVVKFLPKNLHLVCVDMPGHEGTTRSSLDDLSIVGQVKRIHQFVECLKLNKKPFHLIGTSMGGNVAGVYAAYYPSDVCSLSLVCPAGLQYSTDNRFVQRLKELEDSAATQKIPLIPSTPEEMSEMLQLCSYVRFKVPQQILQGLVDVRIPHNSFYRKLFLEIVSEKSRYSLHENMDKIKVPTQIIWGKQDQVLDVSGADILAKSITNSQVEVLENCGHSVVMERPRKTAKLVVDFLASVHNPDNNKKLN
How it was run: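 Brain (mouse or rat) or mouse lung proteomes were preincubated with the test compound, then treated with the serine hydrolase probe FP-Rh. Samples were separated by SDS-PAGE and read by in-gel fluorescence scanning. Inhibition was taken as reduced FP-Rh labelling of MAGL, ABHD6, FAAH or CES bands, and IC50 values were calculated from quantified gel bands. Three independent experiments.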

Which “effect on AEA hydrolysis” value (FAAH [1]) does the source give for `O=C(OC(C(F)(F)F)C(F)(F)F)N1CCC(C(O)(c2ccc3c(c2)OCO3)c2ccc3c(c2)OCO3)CC1` [KML29] here?
The value was “did not affect AEA hydrolysis at any concentration tested”.

And the “MAGL inhibition in peripheral tissues” value (MAGL [2])?
Its value is “near-complete blockade of MAGL”.

What about the “residual FAAH activity in brain proteomes (substrate assay)” value (FAAH [3]) of the same compound?
The value was “lack of any effect on FAAH”.

And the “FAAH inhibition / cross-reactivity (gel-based ABPP)” value (FAAH [4]; rat brain proteome)?
The value was “no detectable cross-reactivity; also recorded: No inhibition of FAAH was detected”.

And the IC50 (FAAH [4]; read-out: IC50 (95% CI), rat FAAH, competitive ABPP, rat brain membrane proteome)?
Its IC50 is > 50 µM.

And the “brain AEA hydrolytic activity” value (FAAH [5])?
The value was “not affected at any dose”.

What about the “blockade of MAGL activity in brain” value (MAGL [6]; 5 mg kg^−1 p.o.) of the same compound?
The value was “partial inhibition”.

And the “blockade of MAGL activity in brain” value (MAGL [6]; 20 mg kg^−1 p.o.)?
The value was “maximal inhibition”.

What about the “time until which brain MAGL inhibition was sustained” value (MAGL [6]; mice, single oral dose 20 mg kg^−1) of the same compound?
The value was 12 to 24 h.

And the “time post-administration of maximal inhibition of brain MAGL” value (MAGL [6]; mice, single oral dose 20 mg kg^−1, earliest time point tested)?
The value was ≤ 1 h.

And the “inhibition of 2-AG hydrolysis” value (MAGL [7])?
The value was “potent inhibitor of 2-AG hydrolysis”.

What about the “concentrations with inhibition of ABHD6” value (ABHD6) of the same compound?
Its value is > 1 µM.
